Source: ChEMBL document CHEMBL1126585, “Effect of N-methyl substitution of the peptide bonds in luteinizing hormone-releasing hormone agonists” (J Med Chem, 1993)

What was measured:
[1] = Clearance in rat after iv dose (100 ug/kg); type: ADME, organism-based; details: in vivo, 0.1 mg/kg
Summary of the method: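 Castrate male rats given 100 μg/kg iv bolus; blood sampled over 6 h with EDTA anticoagulant. Plasma levels by RIA with antibody recognizing C-terminal Leu-Arg-Pro-NHEt or Leu-Arg-Pro-GlyNH₂ (rabbit antisera C-402 with [125I-Tyr⁵]leuprolide tracer, or 5328W with [125I-Tyr⁵,DLys⁶]LHRH). AUC by trapezoidal rule; whole-body clearance = dose/AUC, mL/min per kg.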

chymotrypsin = experiment: Chymotrypsin degradation half-life was determined; type: ADME
Rattus norvegicus [2] = organism: Rattus norvegicus; experiment: Intestinal stability against rat jejunum sac, activity is expressed as T1/2; type: functional
Summary of the method: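 Rat jejunal sac in vitro; T1/2 taken as time, in min, for lumenal compound concentration to fall by 50%.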

Rattus norvegicus [3] = organism: Rattus norvegicus; experiment: In vitro for LH release inhibition from cultured rat pituitary cells, activity is expressed as pA2 value; type: functional, cell-based; details: Pituitary gland cell, read-out: pA2 (converted)
Summary of the method: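 Cultured rat pituitary cells releasing LH in response to agonist; pA2 = negative log of antagonist concentration requiring 2-fold more agonist for LH release.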

SMILES | clearance [1] [mL/min/kg] | half-life (chymotrypsin) [min] | T1/2 (Rattus norvegicus [2]) [min] | Kb (Rattus norvegicus [3]) [nM]
CCNC(=O)[C@@H]1CCCN1C(=O)[C@H](CCCN=C(N)N)NC(=O)C(CC(C)C)NC(=O)C(CC(C)C)NC(=O)[C@H](Cc1ccc(O)cc1)NC(=O)[C@H](CO)NC(=O)[C@H](Cc1c[nH]c2ccccc12)NC(=O)[C@H](Cc1ccccc1)N(C)C(=O)[C@@H]1CCC(=O)N1 (stereo in doubt) | 31 | 6 | 18 | 29.5
CC(C)C[C@H](NC(=O)[C@@H](Cc1ccc2ccccc2c1)NC(=O)[C@H](Cc1ccc(O)cc1)NC(=O)[C@H](CO)NC(=O)[C@H](Cc1c[nH]c2ccccc12)NC(=O)[C@H](Cc1ccccc1)N(C)C(=O)[C@@H]1CCC(=O)N1)C(=O)N[C@@H](CCCN=C(N)N)C(=O)N1CCC[C@H]1C(=O)NCC(N)=O | – | – | – | 1.58
CC(C)C[C@H](NC(=O)[C@@H](Cc1ccc2ccccc2c1)NC(=O)[C@H](Cc1ccc(O)cc1)NC(=O)[C@H](CO)NC(=O)[C@H](Cc1c[nH]c2ccccc12)NC(=O)[C@H](Cc1c[nH]cn1)NC(=O)[C@@H]1CCC(=O)N1)C(=O)N(C)[C@@H](CCCN=C(N)N)C(=O)N1CCC[C@H]1C(=O)NCC(N)=O | 3.87 | – | – | 11.2
CCNC(=O)[C@@H]1CCCN1C(=O)[C@H](CCCN=C(N)N)NC(=O)[C@H](CC(C)C)NC(=O)[C@@H](CC(C)C)NC(=O)[C@H](Cc1ccc(O)cc1)NC(=O)[C@H](CO)NC(=O)[C@H](Cc1cccc2ccccc12)N(C)C(=O)[C@H](Cc1c[nH]cn1)NC(=O)[C@@H]1CCC(=O)N1 | 14.4 | > 60 | 44 | 257
CCNC(=O)[C@@H]1CCCN1C(=O)[C@H](CCCN=C(N)N)NC(=O)[C@H](CC(C)C)NC(=O)[C@@H](Cc1c[nH]c2ccccc12)NC(=O)[C@H](Cc1ccc(O)cc1)NC(=O)[C@H](CO)NC(=O)[C@H](Cc1c[nH]c2ccccc12)NC(=O)[C@H](Cc1cnc[nH]1)N(C)C(=O)[C@@H]1CCC(=O)N1 | 16.4 | – | – | 5.5
